In data set [1] the target is Human immunodeficiency virus type 1 reverse transcriptase (Human immunodeficiency virus 1) (UniProt Q72547). Kind of data set: Ratio of Ki to Km for HIV1 reverse transcriptase.
The subject of data set [2] is Human immunodeficiency virus 1. Description: Antiviral activity against 0.1 MOI HIV1 3B infected in human TZM-b1 cells assessed as inhibition of viral replication at 0.22 uM after 24 hrs by luciferase assay. The format is functional. Conditions: Human immunodeficiency virus 1, 3B, TZM-b1, 24 h. In short, it runs like this: (§1)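 TZM-bl cells were plated at 0.5 x 10^4 per well in phenol red-free RPMI 1640 and allowed to adhere 15-18 h at 37°C. After a medium change, drug was added with quintuple wells per concentration, and cells were infected at the same time with HIV-1 IIIB at MOI 0.1. After 24 h, cells were lysed and luciferase was read minus the uninfected background. Values are percentage of mean luminescence in drug-free wells.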

Data set [3] deals with CCRF-CEM. Description: Drug metabolism in human CEM cells assessed as radioactive zidovudine monophosphate accumulation at 2 uM assessed per 10^6 cells. The format is ADME, cell-based. To be noted: TDE = time-dependent effect. In short, it runs like this: (§2)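 CEM cells (2 x 10^7/ml) in RPMI 1640 with 10% dialyzed FBS were incubated at 37°C with 2 µM [3H]analog (75 mCi/mmol) and harvested at 2, 4, 8, 12, 16 and 24 h. Cells were washed in ice-cold PBS with 20 µM dipyridamole and extracted with 15% TCA. Neutralized extracts were separated on a Partisil SAX column with an H2O to 300 mM potassium phosphate gradient and radiometric detection, reported as pmol/10^6 cells, mean ± SD of three experiments.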

Data set [4] has as its system CCRF-CEM. Description: Drug metabolism in human CEM cells assessed as radioactive zidovudine triphosphate accumulation at 2 uM after 2 hrs assessed per 10^6 cells. The format is ADME, cell-based. In outline:
as §2

The subject of data set [5] is CCRF-CEM. Description: Drug metabolism in human CEM cells assessed as radioactive 2', 3'-didehydro-3'-deoxy-4'-ethynylthymidine diphosphate accumulation at 2 uM assessed per 10^6 cells. The format is ADME, cell-based. To be noted: TDE = time-dependent effect. In short, it runs like this: as §2
Data set [6] concerns CCRF-CEM. Kind of data set: Drug metabolism in human CEM cells assessed as radioactive stavudine triphosphate accumulation at 2 uM assessed per 10^6 cells. The format is ADME, cell-based. To be noted: TDE = time-dependent effect. In short, it runs like this:
as §2

Data set [7] concerns CCRF-CEM. Kind of data set: Drug metabolism in human CEM cells assessed as radioactive zidovudine monophosphate accumulation at 2 uM after 2 hrs assessed per 10^6 cells. The format is ADME, cell-based. In outline: as §2
Data set [8] deals with CCRF-CEM. Kind of data set: Drug metabolism in human CEM cells assessed as radioactive stavudine monophosphate accumulation at 2 uM assessed per 10^6 cells. The format is ADME, cell-based. Conditions: TDE = time-dependent effect. In outline: as §2
For data set [9], the system named is Human immunodeficiency virus 1. Kind of data set: Antiviral activity against 0.1 MOI HIV1 3B infected in human TZM-b1 cells assessed as inhibition of viral replication after 24 hrs by luciferase assay. The format is functional, organism-based. In outline: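 TZM-bl cells in phenol red-free RPMI 1640 were infected with HIV-1 IIIB (MOI 0.1) at the time of adding drug at various concentrations, and drug and virus stayed together for 24 h. Lysate luciferase was measured with uninfected background subtracted, in quintuple wells. Inhibition was the mean signal relative to drug-free infected cells.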

Data set [10] relates to CCRF-CEM. Kind of data set: Stability in human CEM cells assessed as intracellular radioactive phosphorylated metabolite accumulation at 2 uM incubated for 24 hrs measured after 8 hrs of compound removal assessed per 10^6 cells. The format is ADME, cell-based. In short, it runs like this:
(§3)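 CEM cells were loaded with 2 µM [3H]analog (75 mCi/mmol) for 24 h, washed, and resuspended in drug-free medium. Intracellular metabolites were then measured by SAX-HPLC with radiometric detection at 0, 2, 4, 8, 12 and 24 h after removal. Values are pmol/10^6 cells, mean ± SD of three experiments.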

Data set [11] has as its system Human immunodeficiency virus 1. Kind of data set: Antiviral activity against 0.1 MOI HIV1 3B infected in human TZM-b1 cells assessed as inhibition of viral replication at 0.18 uM after 24 hrs by luciferase assay. The format is functional. Conditions: Human immunodeficiency virus 1, 3B, TZM-b1, 24 h. In short, it runs like this: as §1
The subject of data set [12] is CCRF-CEM. Description: Drug metabolism in human CEM cells assessed as radioactive zidovudine diphosphate accumulation at 2 uM assessed per 10^6 cells. To be noted: TDE = time-dependent effect. The format is ADME, cell-based. In short, it runs like this: as §2
Data set [13] has as its system CCRF-CEM. Kind of data set: Drug metabolism in human CEM cells assessed as radioactive 2', 3'-didehydro-3'-deoxy-4'-ethynylthymidine diphosphate accumulation at 2 uM after 12 hrs assessed per 10^6 cells. The format is ADME, cell-based. In short, it runs like this:
as §2

Data set [14] deals with CCRF-CEM. Description: Drug metabolism in human CEM cells assessed as radioactive 2', 3'-didehydro-3'-deoxy-4'-ethynylthymidine triphosphate accumulation at 2 uM assessed per 10^6 cells. The format is ADME, cell-based. Conditions: TDE = time-dependent effect. In outline: as §2
Data set [15] has as its system CCRF-CEM. Description: Drug metabolism in human CEM cells assessed as radioactive 2', 3'-didehydro-3'-deoxy-4'-ethynylthymidine monophosphate accumulation at 2 uM assessed per 10^6 cells. The format is ADME, cell-based. To be noted: TDE = time-dependent effect. In short, it runs like this: as §2
In data set [16] the test system is CCRF-CEM. Description: Drug metabolism in human CEM cells assessed as radioactive zidovudine triphosphate accumulation at 2 uM assessed per 10^6 cells. The format is ADME, cell-based. Conditions: TDE = time-dependent effect. In outline:
as §2

Data set [17] deals with CCRF-CEM. Description: Drug metabolism in human CEM cells assessed as radioactive stavudine diphosphate accumulation at 2 uM assessed per 10^6 cells. Conditions: TDE = time-dependent effect. The format is ADME, cell-based. In short, it runs like this:
as §2

The subject of data set [18] is Human immunodeficiency virus 1. Kind of data set: Antiviral activity against 0.1 MOI HIV1 3B infected in human TZM-b1 cells assessed as inhibition of viral replication at 0.13 uM after 24 hrs by luciferase assay. To be noted: Human immunodeficiency virus 1, 3B, TZM-b1, 24 h. The format is functional. In short, it runs like this: as §1
Data set [19] relates to CCRF-CEM. Description: Drug metabolism in human CEM cells assessed as radioactive 2', 3'-didehydro-3'-deoxy-4'-ethynylthymidine monophosphate accumulation at 2 uM after 12 hrs assessed per 10^6 cells. The format is ADME, cell-based. In short, it runs like this: as §2
Data set [20] has as its system Human immunodeficiency virus 1. Description: Antiviral activity against 0.1 MOI HIV1 3B in 24 hrs pretreated human TZM-b1 cells infected 24 hrs post drug removal assessed as inhibition of viral replication at 0.04 to 0.22 uM measured 24 hrs postinfection by luciferase assay. The format is functional, organism-based. In outline:
(§4)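 TZM-bl cells were plated in phenol red-free RPMI 1640, allowed to adhere 15–18 h at 37°C, then exposed to a range of drug concentrations for 24 h. Medium was changed to remove extracellular drug, and cells were infected with HIV-1 IIIB (MOI 0.1) at 0, 24 or 48 h after removal. Luciferase was read 24 h post-infection with uninfected-cell background subtracted, in quintuple wells, and expressed relative to no-drug wells.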

Data set [21] has as its system Human immunodeficiency virus 1. Description: Antiviral activity against 0.1 MOI HIV1 3B infected in human TZM-b1 cells assessed as inhibition of viral replication at 0.02 uM after 24 hrs by luciferase assay. The format is functional. Conditions: Human immunodeficiency virus 1, 3B, TZM-b1, 24 h. In outline:
as §1

Data set [22] relates to CCRF-CEM. Description: Stability in human CEM cells assessed as intracellular radioactive triphosphate metabolite accumulation at 2 uM incubated for 24 hrs measured after 24 hrs of compound removal assessed per 10^6 cells. The format is ADME, cell-based. In outline: as §3
The test system of data set [23] is CCRF-CEM. Kind of data set: Drug metabolism in human CEM cells assessed as radioactive zidovudine diphosphate accumulation at 2 uM after 2 hrs assessed per 10^6 cells. The format is ADME, cell-based. In outline:
as §2

Data set [24] deals with CCRF-CEM. Description: Drug metabolism in human CEM cells assessed as radioactive 2', 3'-didehydro-3'-deoxy-4'-ethynylthymidine triphosphate accumulation at 2 uM after 12 hrs assessed per 10^6 cells. The format is ADME, cell-based. In outline: as §2
Data set [25] relates to Human immunodeficiency virus 1. Kind of data set: Antiviral activity against 0.1 MOI HIV1 3B in 24 hrs pretreated human TZM-b1 cells infected 48 hrs post drug removal assessed as inhibition of viral replication at 0.04 to 0.22 uM measured 24 hrs postinfection by luciferase assay. The format is functional, organism-based. In short, it runs like this: as §4
Substrate in data set [26]: Cc1cn([C@H]2C[C@H](N=[N+]=[N-])[C@@H](CO)O2)c(=O)[nH]c1=O
Conditions: Homo sapiens; H9.

Substrate in data set [27]: Cc1cn([C@H]2C[C@H](N=[N+]=[N-])[C@@H](CO)O2)c(=O)[nH]c1=O
Conditions: Homo sapiens; H9. The source holds these as a separate data set.

The source made the active and inactive calls. The rule behind the calls is not given here.

Consider `Cc1cn([C@H]2C=C[C@@H](COP(=O)(O)OP(=O)(O)OP(=O)(O)O)O2)c(=O)[nH]c1=O`, for which the Ki/Km in data set [1] was determined as 1.1.

As to `C#C[C@@]1(COP(=O)(O)OP(=O)(O)OP(=O)(O)O)C=C[C@H](n2cc(C)c(=O)[nH]c2=O)O1`, the Ki/Km in [1] came out at 0.15.

What is called inhibition is the share of the control response that was lost under treatment. As to `Cc1cn([C@H]2C[C@H](N=[N+]=[N-])[C@@H](CO)O2)c(=O)[nH]c1=O` [ZIDOVUDINE], the inhibition at 0.22 µM in [2] was 50%. Further, the Activity entry is on record as “tde” in the data set on CCRF-CEM [3]; 90 pmol in the data set on CCRF-CEM [4]; “tde” in the data set on CCRF-CEM [5]; “tde” in the data set on CCRF-CEM [6]; 90 pmol in the data set with CCRF-CEM [7]; “tde” in the data set on CCRF-CEM [8]. The Activity result with CCRF-CEM [12] was “tde”; in the data set with CCRF-CEM [13] it was 18 pmol; in the data set on CCRF-CEM [14], “tde”; in the data set with CCRF-CEM [15], “tde”; with CCRF-CEM [16] it was “tde”; in the data set with CCRF-CEM [17], “tde”. The Activity came to 18 pmol with CCRF-CEM [19], 90 pmol in the data set on CCRF-CEM [23] and 18 pmol in the data set on CCRF-CEM [24]. Besides, the inhibition entry in [9] was “Dose-dependent effect”. Moreover, the Stability with CCRF-CEM [10] is 2.33 pmol; in the data set on CCRF-CEM [22], 0.14 pmol. In addition, the inhibition at 0.18 µM in data set [11] turned out to be 50%. The inhibition at 0.13 µM in data set [18] amounted to 50%. Moreover, the inhibition result in data set [20] and in data set [25] was “inactive” throughout. Also, the inhibition at 0.02 µM in data set [21] stood at 50%.

B1: Thymidine kinase, cytosolic (Homo sapiens), P04183 (protein)
chain: MSCINLPTVLPGSPSKTRGQIQVILGPMFSGKSTELMRRVRRFQIAQYKCLVIKYAKDTRYSSSFCTHDRNTMEALPACLLRDVAQEALGVAVIGIDEGQFFPDIVEFCEAMANAGKTVIVAALDGTFQRKPFGAILNLVPLAESVVKLTAVCMECFREAAYTKRLGTEKEVEVIGGADKYHSVCRLCYFKKASGQPAGPDNKENCPVPGKPGEAVAARKLFAPQQILQCSPAN
The Km is the substrate concentration at which the rate is half of its maximum. On to B1, for which the values for the Km in [26] and in [27] were 3 µM and 2.9 µM, respectively.
